# Experimental data published in the EternaBench riboswitch data.
# Legend:
# MS2 coat protein [1] = experiment: apparent Kd, MS2 coat protein; higher = weaker binding; RNA-MaP array
# Procedure, shortened: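 Designs measured on fewer than 10 clusters were excluded from the data. The rest were RNAs transcribed from sequenced DNA templates on an Illumina sequencing chip and incubated at room temperature, with or without input ligand, with fluorescently labeled MS2 coat protein at 1.5 nM to 3 μM for 0.8–1.5 h at the lowest to 10–20 min at the highest concentrations. Apparent Kd is the median of the per-cluster binding-curve fits.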
# MS2 coat protein [2] = experiment: apparent Kd, MS2 coat protein; higher = weaker binding; RNA-MaP array; FMN 200 µM where present
# Procedure, shortened: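 Two titrations, one without ligand and one with constant ligand, were run with SNAP-549-labelled MS2 coat protein from 0.7 or 1.5 nM, doubling to 3 µM. The targets were designs transcribed by stalled E. coli RNA polymerase on Illumina sequencing-chip clusters, in 100 mM Tris-HCl pH 7.5, 80 mM KCl, 4 mM MgCl2, BSA, DTT, yeast tRNA and Tween-20. The apparent Kd is the median of filtered per-cluster binding-curve fits, with green signal normalised to red-channel RNA signal and control-cluster median Fmax.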
# [3] = designed as: ON switch for flavin mononucleotide, no ligand
# [4] = ligand present: flavin mononucleotide, designed as: ON switch for flavin mononucleotide
# [5] = designed as: OFF switch for flavin mononucleotide, no ligand
# [6] = ligand present: flavin mononucleotide, designed as: OFF switch for flavin mononucleotide
sequence,measurement,setting,value
AAAACAUGAGGAUCACCCAUGUCCAAAUAAAUACACGGAACUAGAAGGGAAAAUCGAAAUUAAUAUCAGGAUAUAGGCAAAGCA,apparent Kd,MS2 coat protein [1]; [3],53 nM
same,apparent Kd,MS2 coat protein [1]; [4],42.2 nM
AAAAUACAUGAGGAUCACCCAUGUGCUUUCUAUUCAGGAUAUGGUGGUACAGUGGACAUACCAGAAGGGAAUGAAA,apparent Kd,MS2 coat protein [1]; [3],11.1 nM
same,apparent Kd,MS2 coat protein [1]; [4],8.34 nM
AAACGAGAGACAGAUACCAGCGCAGGAACGGAGUAUGGUGACAUGAGGAUCACCCAUGUGCGCCCUUGGCAGCUGAGCCGUAUUG,apparent Kd,"MS2 coat protein [1]; designed as: OFF switch for theophylline, no ligand",27.9 nM
same,apparent Kd,"MS2 coat protein [1]; ligand present: theophylline, designed as: OFF switch for theophylline",171 nM
AAACGCUAUGCGGCCGCCACUAAGGUUGGCGUCUAUGUCGUUUAAGACAUGAGGAUCACCCAUGUUAGGACCGGGCAUGUCCGCG,apparent Kd,"MS2 coat protein [1]; designed as: OFF switch for tryptophan, no ligand",21.2 nM
same,apparent Kd,"MS2 coat protein [1]; ligand present: tryptophan, designed as: OFF switch for tryptophan",21.1 nM
AAAUAUCAGUAGAAGGGCAUUUAAUCGAGACAUGCAGGAUAUACCAAUAACAGAUAAUUCUACAUGAGGAUCACCCAUGUACAG,apparent Kd,MS2 coat protein [1]; [3],12.7 nM
same,apparent Kd,MS2 coat protein [1]; [4],9.19 nM
AAAUGGACGGCAGGAUAUGGACAAGGAAUAUUACCAGAAGGGCCCUAAUGCUCAUACAUGAGGAUCACCCAUGUUGUAAUCAAU,apparent Kd,MS2 coat protein [1]; [5],17.8 nM
same,apparent Kd,MS2 coat protein [1]; [6],12.7 nM
AAAUGUGUAUAGGAUAUCUUGACCCACGCAUUCAGAGAAGGAUACACAUGAGGAUCACCCAUGUUGAGACGGAA,apparent Kd,MS2 coat protein [1]; [5],15.5 nM
same,apparent Kd,MS2 coat protein [1]; [6],43.9 nM
AAAUUACGUAAGAAGGCCAUAGGAACUGAAGCAAGCUCGACGACACAUGAGGAUCACCCAUGUCUGGAGGAUAUUAUGAUAUCU,apparent Kd,MS2 coat protein [1]; [3],10.3 nM
same,apparent Kd,MS2 coat protein [1]; [4],9.64 nM
AACAAGGAAGGAUAUACAUGAGGAUCACCCAUGUCACUAGGGCCUCCCGCUUCGCUGUGUAGAAGGACCAUGAA,apparent Kd,MS2 coat protein [1]; [5],9.74 nM
same,apparent Kd,MS2 coat protein [1]; [6],8.89 nM
AACCUACAUGAGGAUCACCCAUGUGAGGAUAUUGCGGUUCUUAGCAUGAGAACCAUACCAAGAAGGCACAGGGC,apparent Kd,MS2 coat protein [1]; [5],7.53 nM
same,apparent Kd,MS2 coat protein [1]; [6],23.2 nM
AACGCGCAAGAGAAGGGACGGGAGAUUCCGUGGGCUCUGAUCCUACAUGAGGAUCACCCAUGUAGUCAGGAUAUCUGGAGACGC,apparent Kd,MS2 coat protein [1]; [5],106 nM
same,apparent Kd,MS2 coat protein [1]; [6],124 nM
AAGCGUAGCUAGGAUAUGUAAUGACGGCUUUGAACAGAAGGAGCUACAUGAGGAUCACCCAUGUGUCCGACACA,apparent Kd,MS2 coat protein [1]; [5],15.9 nM
same,apparent Kd,MS2 coat protein [1]; [6],125 nM
AAGGCGUCAGGAUAUACGUCAUCUUCAAAUAACAUAACAAUACAUGAGGAUCACCCAUGUAGAAGGGACCAGCC,apparent Kd,MS2 coat protein [1]; [5],6.37 nM
same,apparent Kd,MS2 coat protein [1]; [6],6.46 nM
AAUCUCUCUGCAGGAUAUGGUCGCUGAGCUACUCCAGAAGGGCAGUGAGUAAGAUCGUCAGACAUGAGGAUCACCCAUGUAUUU,apparent Kd,MS2 coat protein [1]; [5],35.8 nM
same,apparent Kd,MS2 coat protein [1]; [6],30.9 nM
AAUCUGAUUGCGGCCGCCACUAAUUUUCCAUGAGUAUUGCAAUUACAUGAGGAUCACCCAUGUCAUAGGACCGGGCAUGACAUCU,apparent Kd,"MS2 coat protein [1]; designed as: ON switch for tryptophan, no ligand",303 nM
same,apparent Kd,"MS2 coat protein [1]; ligand present: tryptophan, designed as: ON switch for tryptophan",240 nM
AAUGAAUCCAAGAAGGAACACCAGGCGCACGUAAUCCAACAUGAGGAUCACCCAUGUAUAUUCUGUAAGGAUAUUGGAUUAAAG,apparent Kd,MS2 coat protein [1]; [5],7.45 nM
same,apparent Kd,MS2 coat protein [1]; [6],7.24 nM
AAUGUAUGUUAGGAUAUGGCCACGGCGAGGGACCCAGAAGGAACCACAUGAGGAUCACCCAUGUAAAAUAUGGA,apparent Kd,MS2 coat protein [1]; [5],20.3 nM
same,apparent Kd,MS2 coat protein [1]; [6],16.4 nM
AAUUGGAUCACAUGAGGAUCACCCAUGUCGGAAACUUUACUCAGAAGGAUGUGUACUUUUUCCACAUAGGAUAUGAGUACGACA,apparent Kd,MS2 coat protein [1]; [5],69.5 nM
same,apparent Kd,MS2 coat protein [1]; [6],74.6 nM
ACACCACAGCAGAAGGGUACAUUCUCCACGCGUACAGGAUAUGCGGACUCGGCGUCUCUGACAUGAGGAUCACCCAUGUUUUCU,apparent Kd,MS2 coat protein [1]; [3],85.9 nM
same,apparent Kd,MS2 coat protein [1]; [4],29.1 nM
UUUAAUAAGUAGAAGGACGGAGAGUAUGAAGUCGUAGGAUAUACAUAAGACAUGAGGAUCACCCAUGUGUGUAUUUUGGGUAUG,apparent Kd,MS2 coat protein [2]; [5],12.8 nM
same,apparent Kd,MS2 coat protein [2]; [6],13.4 nM
UUUAAUUAGUAAGGAUAUACUAGUGAUUAACUUGUAGAAGGUACAGUCUUAUGUAUAACAAAUUAACAUGAGGAUCACCCAUGU,apparent Kd,MS2 coat protein [2]; [3],9.54 nM
same,apparent Kd,MS2 coat protein [2]; [4],8.3 nM
UUUACAUGAGGAUCACCCAUGUCUGUCACCCAUGUGUGCAAUCAGGAUAUGAUAUCAAUAAUAAAUUAGAAGGGAUAACAUGAG,apparent Kd,MS2 coat protein [2]; [3],73.5 nM
same,apparent Kd,MS2 coat protein [2]; [4],100 nM
UUUACUUACGAAGGAUAUGGAUACAUGAGGAUCACCCAUGUAUGUAUGAUGAUCUAGUAGUUGGGCCAGAAGGUCGUGAUUAUU,apparent Kd,MS2 coat protein [2]; [5],16.9 nM
same,apparent Kd,MS2 coat protein [2]; [6],21.8 nM
UUUAUGAAGCUUCGUCAAUACAGUUAGGAUAUGAGAGACAUGAGGAUCACCCAUGUGCAUGUUGAUUAGAAGGAACAAUUAUCU,apparent Kd,MS2 coat protein [2]; [5],15.6 nM
same,apparent Kd,MS2 coat protein [2]; [6],14.6 nM
UUUAUGUAAGGAUAUGCGGGCGGGCGUGUUUAUGUUUGUUUGUAGAAGGUACAUGAGGAUCACCCAUGUAGUGG,apparent Kd,MS2 coat protein [2]; [5],90.1 nM
same,apparent Kd,MS2 coat protein [2]; [6],172 nM
UUUAUGUCAGGAUAUGAUUAGAUCUACUUUUGUAGAUCUAAUCAGAAGGGACAUGAGGAUCACCCAUGUUUUUU,apparent Kd,MS2 coat protein [2]; [5],44.8 nM
same,apparent Kd,MS2 coat protein [2]; [6],252 nM
